PubChem BioAssay AID602301 (The Scripps Research Institute Molecular Screening Center, 2012)
Calls of active or inactive are those of the source.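 How the source made its calls: active means inhibition of at least 50%; inactive means inhibition below 50%.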

system: Abhydrolase domain-containing protein 11 (ABHD11), Mus musculus; assay: recombinant ABHD11 inhibition, late-stage follow-up, selectivity assay for DAGLb inhibitor project, biochemical, competitive gel ABPP, mouse, set 1 (AID 602301); conditions: Recombinant ABHD11 in HEK293T proteome, gel ABPP FP-Rh; at 10 µM; hits give high values
How it was run: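 System: recombinant mouse ABHD11 spiked into HEK293T membrane proteome overexpressing mouse DAGLb; Quantity: 0.050 µM ABHD11 in 0.3 mg/mL proteome; Times: 30 min compound plus 30 min probe, 37 °C; Technique: SDS-PAGE in-gel fluorescence, band IOD; Measure: percent inhibition of ABHD11 band, background-corrected, relative to DMSO control.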

| SMILES | inhibition |
| --- | --- |
| O=C(N(CCc1ccccc1)Cc1ccco1)n1cc(-c2ccc(OC(F)(F)F)cc2)nn1 | 15% (inactive) |
| O=C(N1CCCCC1Cc1ccccc1)n1cc(-c2ccc(-c3ccc(OC(F)(F)F)cc3)cc2)nn1 (stereo not given) | 20% (inactive) |
| O=C(N1CCCCC1Cc1ccccc1)n1cc(-c2ccc(-c3ccc4c(c3)OCO4)cc2)nn1 (stereo not given) | 10% (inactive) |
| CC(C)(C)OC(=O)NCCCCCN(CCc1ccccc1)C(=O)n1cc(-c2ccc(OC(F)(F)F)cc2)nn1 | 0% (inactive) |
| O=C(N1CCCCC1Cc1ccccc1)n1cc(-c2ccc(-c3ccccc3CO)cc2)nn1 (stereo not given) | 20% (inactive) |
| O=C(N1CCCCC1Cc1ccccc1)n1ncc(C(O)(c2ccccc2)c2ccccc2)n1 (stereo not given) | 95% |
| CC(C)CN(CCc1ccccc1)C(=O)n1cc(-c2ccc(OC(F)(F)F)cc2)nn1 | 10% (inactive) |
| O=C(N1CCCCC1Cc1ccccc1)n1cc(-c2ccc(-c3ccccc3Cl)cc2)nn1 (stereo not given) | 50% |
| O=C(N1CCCCC1Cc1ccccc1)n1cc(-c2ccc(-c3cccc(CO)c3)cc2)nn1 (stereo not given) | 20% (inactive) |
| O=C(N1CCCCC1Cc1ccccc1)n1cc(-c2ccc(-c3ccccc3OC(F)(F)F)cc2)nn1 (stereo not given) | 20% (inactive) |
| O=C(N1CCCCC1Cc1ccccc1)n1cc(-c2ccc(-c3ccccc3)cc2)nn1 (stereo not given) | 0% (inactive) |
| O=C(N1CCCCC1Cc1ccccc1)n1cc(-c2ccccc2-c2ccccc2)nn1 (stereo not given) | 95% |
| O=C(c1ccc(-c2ccc(-c3cn(C(=O)N4CCCCC4Cc4ccccc4)nn3)cc2)cc1)N1CCCCC1 (stereo not given) | 20% (inactive) |
| O=C(N1CCCCC1Cc1ccccc1)n1cc(-c2ccc(-c3ccc(C(F)(F)F)cc3)cc2)nn1 (stereo not given) | 30% (inactive) |
| O=C(N1CCCCC1Cc1ccccc1)n1cc(-c2cc(F)cc(F)c2)nn1 (stereo not given) | 95% |
| O=C(N1CCCCC1Cc1ccccc1)n1cc(-c2ccc(Br)cc2)nn1 (stereo not given) | 90% |
| O=C(N1CCCCC1Cc1ccccc1)n1cc(-c2cccc(-c3ccccc3)c2)nn1 (stereo not given) | 80% |
| O=C(N1CCCCC1Cc1ccccc1)n1cc(-c2ccc(-c3ccccc3C(F)(F)F)cc2)nn1 (stereo not given) | 10% (inactive) |
| Cc1ccccc1-c1ccc(-c2cn(C(=O)N3CCCCC3Cc3ccccc3)nn2)cc1 (stereo not given) | 60% |
| O=C(c1ccc(-c2cn(C(=O)N3CCCCC3Cc3ccccc3)nn2)cc1)N1CCCCC1 (stereo not given) | 10% (inactive) |
| COc1ccccc1-c1ccc(-c2cn(C(=O)N3CCCCC3Cc3ccccc3)nn2)cc1 (stereo not given) | 10% (inactive) |
| O=C(N1CCCCC1Cc1ccccc1)n1cc(-c2ccc(-c3cccc(C(F)(F)F)c3)cc2)nn1 (stereo not given) | 10% (inactive) |
| O=C(N1CCCCC1Cc1ccccc1)n1ncc(-c2ccc(OC(F)(F)F)cc2)n1 (stereo not given) | 10% (inactive) |
| O=C(N1CCCCC1Cc1ccccc1)n1cc(-c2ccc(-c3ccoc3)cc2)nn1 (stereo not given) | 30% (inactive) |
| O=C(N1CCCCC1Cc1ccccc1)n1cc(-c2ccc(OC(F)(F)F)cc2)nn1 (stereo not given) | 50% |
